Common to all, as to type: functional
For one experiment, the system named is NCI-H23. Description: Growth inhibition of human NCI-H23 cells at 10 uM after 48 hrs by sulforhodamine B assay. Particulars: NCI-H23, 48 h, read-out: GI. The gist of the method: (§1)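 Run at NCI on the 60-line panel. Cells grown in RPMI 1640 with 5% FBS and 2 mM L-glutamine, plated at 5000–40,000 cells/well by doubling time, and held 24 h at 37 °C before dosing. Drug (DMSO stock) given at a single final 10 µM in triplicate wells for 48 h. Adherent cells fixed with cold TCA (10% final), suspension cells with 16% TCA. SRB stain read at 515 nm. Percent growth from Tz, C and Ti.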

The nature of experiment [1]: Growth inhibition of human MOLT4 cells at 10 uM after 48 hrs by sulforhodamine B assay. Particulars: MOLT-4, 48 h, read-out: GI. The method in brief: as §1
In general terms: The SRB assay estimates cell density from bound dye.

Another experiment deals with A498. Description: Growth inhibition of human A498 cells at 10 uM after 48 hrs by sulforhodamine B assay. The settings on record: A498, 48 h, read-out: GI. The gist of the method:
as §1

A short description of experiment [2]: Growth inhibition of human Hs 578T cells at 10 uM after 48 hrs by sulforhodamine B assay. Particulars: read-out: GI. The method in brief: as §1
Experiment [3] is described as follows: Growth inhibition of human TK10 cells at 10 uM after 48 hrs by sulforhodamine B assay. The settings on record: TK-10, 48 h, read-out: GI. The gist of the method: (§2)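 NCI-60 panel, adherent cells grown in RPMI 1640 with 5% FBS and 2 mM L-glutamine, plated at 5000–40,000 cells/well and preincubated 24 h at 37 °C, 5% CO2. 10 µM final compound from DMSO stock, triplicate wells, 48 h. Fixed with cold TCA (10% final, 60 min, 4 °C) and stained with 0.4% SRB. Absorbance read at 515 nm; growth calculated against time-zero and control wells.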

The next experiment deals with T47D. Kind of experiment: Growth inhibition of human T47D cells at 10 uM after 48 hrs by sulforhodamine B assay. Particulars: read-out: GI. The method in brief:
as §2

The nature of experiment [4]: Growth inhibition of human NCI-ADR-RES cells at 10 uM after 48 hrs by sulforhodamine B assay. Particulars: read-out: GI. The method in brief: as §1
The test system of another experiment is 786-0. Description: Growth inhibition of human 786-0 cells at 10 uM after 48 hrs by sulforhodamine B assay. The settings on record: 786-0, 48 h, read-out: GI. The gist of the method:
as §1

The nature of experiment [5]: Growth inhibition of human IGROV1 cells at 10 uM after 48 hrs by sulforhodamine B assay. Particulars: IGROV-1, 48 h, read-out: GI. The gist of the method: as §1
A short description of experiment [6]: Growth inhibition of human HOP62 cells at 10 uM after 48 hrs by sulforhodamine B assay. The settings on record: HOP-62, 48 h, read-out: GI. The gist of the method:
as §1

The subject of the next experiment is NCI-H522. Description: Growth inhibition of human NCI-H522 cells at 10 uM after 48 hrs by sulforhodamine B assay. Particulars: NCI-H522, 48 h, read-out: GI. The method in brief: as §1
A short description of experiment [7]: Growth inhibition of human DU145 cells at 10 uM after 48 hrs by sulforhodamine B assay. Particulars: DU-145, 48 h, read-out: GI. The gist of the method:
as §1

A short description of experiment [8]: Growth inhibition of human UACC257 cells at 10 uM after 48 hrs by sulforhodamine B assay. Particulars: UACC-257, 48 h, read-out: GI. The method in brief: as §2
The nature of experiment [9]: Growth inhibition of human SF539 cells at 10 uM after 48 hrs by sulforhodamine B assay. Particulars: SF-539, 48 h, read-out: GI. The gist of the method: as §1
A short description of experiment [10]: Growth inhibition of human SNB75 cells at 10 uM after 48 hrs by sulforhodamine B assay. Particulars: SNB-75, 48 h, read-out: GI. The method in brief: as §1
The nature of experiment [11]: Growth inhibition of human Caki1 cells at 10 uM after 48 hrs by sulforhodamine B assay. Particulars: CAKI-1, 48 h, read-out: GI. The method in brief:
as §1

Another experiment has as its system NCI-H322M. Description: Growth inhibition of human NCI-H322M cells at 10 uM after 48 hrs by sulforhodamine B assay. The settings on record: read-out: GI. The gist of the method:
as §1

For the next experiment, the system named is MDA-MB-231. Description: Growth inhibition of human MDA-MB-231 cells at 10 uM after 48 hrs by sulforhodamine B assay. The settings on record: MDA-MB-231, 48 h, read-out: GI. The method in brief: as §1
The nature of experiment [12]: Growth inhibition of human OVCAR3 cells at 10 uM after 48 hrs by sulforhodamine B assay. The settings on record: OVCAR-3, 48 h, read-out: GI. The method in brief:
as §1

For the next experiment, the system named is MDA-MB-435. Kind of experiment: Growth inhibition of human MDA-MB-435 cells at 10 uM after 48 hrs by sulforhodamine B assay. The settings on record: MDA-MB-435, 48 h, read-out: GI. The gist of the method:
as §1

Another experiment concerns NCI-H226. Description: Growth inhibition of human NCI-H226 cells at 10 uM after 48 hrs by sulforhodamine B assay. Particulars: NCI-H226, 48 h, read-out: GI. The method in brief: as §1
Another experiment relates to U-251. Kind of experiment: Growth inhibition of human U251 cells at 10 uM after 48 hrs by sulforhodamine B assay. Particulars: U-251, 48 h, read-out: GI. The method in brief:
as §2

Experiment [13] is described as follows: Growth inhibition of human UACC62 cells at 10 uM after 48 hrs by sulforhodamine B assay. Particulars: UACC-62, 48 h, read-out: GI. The gist of the method:
as §2

In ChEMBL document CHEMBL3779892, “Increasing the binding affinity of VEGFR-2 inhibitors by extending their hydrophobic interaction with the active site: Design, synthesis and biological evaluation of 1-substituted-4-(4-methoxybenzyl)phthalazine derivatives” (Eur J Med Chem, 2016) one finds inhibition of growth data, which are given here for six compounds.

Turning to `COc1ccc(Cc2nnc(Nc3cccc(OC)c3)c3ccccc23)cc1`, the inhibition of growth at 10 µM in the experiment on NCI-H23 was under 30%; in [1] it was under 30%; in the experiment with A498 it was under 30%; in experiment [2] it was under 30%; in experiment [3], under 30%; in the experiment on T47D, 30%. Moreover, the inhibition of growth at 10 µM in experiment [4] is 30%; with 786-0, under 30%; in experiment [5] it was 33%; in [6], 35%; in the experiment with NCI-H522, 63%; in experiment [7], under 30%. For the same compound, the inhibition of growth at 10 µM is under 30% in [8]; under 30% in experiment [9]; 41% in experiment [10]; under 30% in experiment [11]; under 30% in the experiment with NCI-H322M; 37% with MDA-MB-231. Further, the inhibition of growth at 10 µM in experiment [12] was under 30%; in the experiment on MDA-MB-435, under 30%; with NCI-H226, 37%; in the experiment with U-251 it was under 30%; in [13] it was under 30%.
As to `COc1ccc(Cc2nnc(Nc3ccc(NC(=O)Nc4ccccc4Cl)cc3)c3ccccc23)cc1`, the inhibition of growth at 10 µM with NCI-H23 is under 30%; in experiment [1], under 30%; in the experiment with A498 it was 44%; in [2], under 30%; in experiment [3], under 30%; in the experiment with T47D it was 52%. Besides, the inhibition of growth at 10 µM in experiment [4] was under 30%; in the experiment on 786-0, 41%; in [5] it was under 30%; in [6] it was under 30%; in the experiment on NCI-H522, 33%; in experiment [7] it was under 30%. The inhibition of growth at 10 µM (in experiment [8]; in [9]; in experiment [10]; in [11]; in the experiment with NCI-H322M; with MDA-MB-231) was under 30% throughout. Also, the inhibition of growth at 10 µM (in experiment [12]; with MDA-MB-435; with NCI-H226; in the experiment on U-251; in experiment [13]) was under 30% in each case.
As to `COc1ccc(Cc2nnc(Nc3ccc(C#N)cc3)c3ccccc23)cc1`, the inhibition of growth at 10 µM in the experiment with NCI-H23 is under 30%; in experiment [1], under 30%; in the experiment with A498, 30%; in experiment [2], under 30%; in experiment [3], under 30%; with T47D it was 50%. The inhibition of growth at 10 µM (in experiment [4]; with 786-0; in experiment [5]; in experiment [6]; in the experiment with NCI-H522; in [7]) was under 30% throughout. The inhibition of growth at 10 µM (in experiment [8]; in experiment [9]; in [10]; in [11]; in the experiment on NCI-H322M; in the experiment on MDA-MB-231) was under 30% in each case. Further, the inhibition of growth at 10 µM (in [12]; with MDA-MB-435; with NCI-H226; with U-251; in experiment [13]) was under 30% in each case.
Take `COc1ccc(Cc2nnc(Nc3cccc(Cl)c3)c3ccccc23)cc1`: the inhibition of growth at 10 µM with NCI-H23 was under 30%; in experiment [1] it was 37%; in the experiment with A498, 34%; in [2] it was under 30%; in [3], under 30%; in the experiment with T47D, 41%. The inhibition of growth at 10 µM in experiment [4] is 32%; with 786-0, under 30%; in experiment [5] it was under 30%; in [6], under 30%; in the experiment on NCI-H522, 50%; in [7], under 30%. Also, the inhibition of growth at 10 µM in experiment [8] is under 30%; in experiment [9], 35%; in [10], 32%; in experiment [11], under 30%; with NCI-H322M it was under 30%; in the experiment on MDA-MB-231 it was 39%. The inhibition of growth at 10 µM was 34% in experiment [12]; under 30% in the experiment on MDA-MB-435; 35% with NCI-H226; 34% in the experiment with U-251; 39% in [13].
Turning to `COc1ccc(Cc2nnc(Nc3ccc(NC(=O)Nc4cccc(C(F)(F)F)c4)cc3)c3ccccc23)cc1`, the inhibition of growth at 10 µM in the experiment on NCI-H23 was under 30%; in [1], 37%; in the experiment on A498, under 30%; in experiment [2], 34%; in experiment [3], under 30%; with T47D it was under 30%. The inhibition of growth at 10 µM was under 30% in [4]; 41% in the experiment with 786-0; under 30% in [5]; under 30% in [6]; 56% in the experiment on NCI-H522; under 30% in experiment [7]. Besides, the inhibition of growth at 10 µM in [8] is under 30%; in experiment [9], under 30%; in [10] it was 31%; in experiment [11] it was under 30%; in the experiment with NCI-H322M, under 30%; in the experiment on MDA-MB-231 it was under 30%. For the same compound, the inhibition of growth at 10 µM in experiment [12] was under 30%; in the experiment with MDA-MB-435, under 30%; in the experiment with NCI-H226, under 30%; in the experiment with U-251 it was 30%; in experiment [13] it was under 30%.
For the compound `COc1ccc(Cc2nnc(Nc3ccc(OC)cc3)c3ccccc23)cc1`, the inhibition of growth at 10 µM was under 30% in the experiment on NCI-H23; 31% in experiment [1]; 47% in the experiment on A498; under 30% in experiment [2]; under 30% in experiment [3]; 46% with T47D. The inhibition of growth at 10 µM (in experiment [4]; with 786-0; in experiment [5]; in experiment [6]; in the experiment on NCI-H522; in [7]) was under 30% throughout. The inhibition of growth at 10 µM in experiment [8] is under 30%; in experiment [9], under 30%; in [10], under 30%; in experiment [11] it was under 30%; in the experiment on NCI-H322M it was under 30%; in the experiment on MDA-MB-231, 36%. Moreover, the inhibition of growth at 10 µM in experiment [12] is under 30%; with MDA-MB-435 it was under 30%; in the experiment on NCI-H226, under 30%; with U-251, under 30%; in experiment [13], 34%.
